Laboratory results published in ChEMBL document CHEMBL1123757, “Selective thromboxane synthetase inhibitors and antihypertensive agents. New derivatives of 4-hydrazino-5H-pyridazino[4,5-b]indole, 4-hydrazinopyridazino[4,5-a]indole, and related compounds” (J Med Chem, 1987).

What was measured:
Homo sapiens [1] = species on record: Homo sapiens; test: In vitro inhibition of platelet aggregation induced by […] (PRP incubated for 5 minutes at 37 degree C) at 10e-5 M; No significance; assay type: functional
Homo sapiens [2] = species on record: Homo sapiens; test: No significance in vitro inhibition of platelet aggregation induced by ADP-II (PRP incubated for 60 minutes at 37 degree C) at 10e-5 M;No significance; assay type: functional
Outline: (§1)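 Human venous blood anticoagulated with 3.8% sodium citrate (1:9). PRP from centrifugation at 800 rpm for 10 min at room temperature. Count adjusted with PPP to […]. Compound in saline with 10% ethylene glycol is added to PRP and incubated at 37 °C before the agonist. Agonists: ADP 2×10^-5 M, AA 0.6 mM, PGH2 2.8 μM, adrenaline 0.6 μM. Born absorbance aggregometry; n = 5.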

Rattus norvegicus [3] = test: Antihypertensive activity in spontaneously hypertensive rats (SHR) measured by percentage fall in cardiac rhythm (CR) at 5 mg/kg administered intraperitoneally at 5 h;No significance; assay type: functional, organism-based; parameters: dose 5 mg/kg; conditions: Heart
Outline: (§2)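 Conscious SHR (Okamoto strain), 8 weeks old, male and female, 300–350 g, systolic BP ≥190 mmHg, CR 400–650 beats/min. Given ip or po at 2.5 mL/kg in normal saline or saline with 0.2% (carboxymethyl)cellulose and 1.0% Tween 80. Tail AP and CR recorded by mechanical transduction at 1, 3, 5 and 24 h, five animals per dose. Effect expressed as % fall versus control.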

Homo sapiens [4] = species on record: Homo sapiens; test: In vitro inhibition of platelet aggregation induced by AA (PRP incubated for 60 minutes at 37 degree C) at 10e-5 M; No significance; assay type: functional; outline: as §1
Homo sapiens [5] = species on record: Homo sapiens; test: In vitro inhibition of platelet aggregation induced by ADP-II (PRP incubated for 5 minutes at 37 degree C) at 10e-5 M; No significance; assay type: functional; outline: as §1
Rattus norvegicus [6] = test: Antihypertensive activity in spontaneously hypertensive rats (SHR) measured by percentage fall in cardiac rhythm (CR) at 25 mg/kg administered perorally at 24 h;No significance; assay type: functional, organism-based; parameters: dose 25 mg/kg; conditions: Heart; outline: as §2
Rattus norvegicus [7] = test: Antihypertensive activity in spontaneously hypertensive rats (SHR) measured by percentage fall in cardiac rhythm (CR) at 25 mg/kg administered perorally at 5 h;No significance; assay type: functional, organism-based; parameters: dose 25 mg/kg; conditions: Heart; outline: as §2
Rattus norvegicus [8] = test: Antihypertensive activity in spontaneously hypertensive rats (SHR) measured by percentage fall in cardiac rhythm (CR) at 5 mg/kg administered intraperitoneally at 24 h;No significance; assay type: functional, organism-based; parameters: dose 5 mg/kg; conditions: Heart; outline: as §2
Rattus norvegicus [9] = test: Antihypertensive activity in spontaneously hypertensive rats (SHR) measured by percentage fall in arterial pressure (AP) at 1 mg/kg administered intraperitoneally at 3 h;No significance; assay type: functional, organism-based; parameters: dose 1 mg/kg; conditions: Artery
Outline: (§3)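 Unanesthetized Okamoto-strain SHR, male and female, 8 weeks old, 300–350 g, systolic pressure ≥190 mmHg, heart rate 400–650 beats/min; five animals per dose. Given ip at 2.5 mL/kg, dissolved or suspended in normal saline or saline with 0.2% (carboxymethyl)cellulose and 1.0% Tween 80. Tail AP and CR recorded by mechanical transduction at set times; reported as percentage fall from control.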

Rattus norvegicus [10] = test: Antihypertensive activity in spontaneously hypertensive rats (SHR) measured by percentage fall in arterial pressure (AP) at 1 mg/kg administered intraperitoneally at 5 h;No significance; assay type: functional, organism-based; parameters: dose 1 mg/kg; conditions: Artery; outline: as §3
Rattus norvegicus [11] = test: Antihypertensive activity in spontaneously hypertensive rats (SHR) measured by percentage fall in arterial pressure (AP) at 25 mg/kg administered intraperitoneally at 24 h; No significance; assay type: functional, organism-based; parameters: dose 25 mg/kg; conditions: Artery; outline: as §3
Rattus norvegicus [12] = test: Antihypertensive activity in spontaneously hypertensive rats (SHR) measured by percentage fall in arterial pressure (AP) at 1 mg/kg administered intraperitoneally at 24 h;No significance; assay type: functional, organism-based; parameters: dose 1 mg/kg; conditions: Artery; outline: as §3
Rattus norvegicus [13] = test: Antihypertensive activity in spontaneously hypertensive rats (SHR) measured by percentage fall in arterial pressure (AP) at 25 mg/kg administered perorally at 24 h;No significance; assay type: functional, organism-based; parameters: dose 25 mg/kg; conditions: Artery
Outline: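 Oral dosing at 2.5 mL/kg to unanesthetized male and female Okamoto-strain SHR (8 weeks old, 300–350 g, systolic pressure ≥190 mmHg, heart rate 400–650 beats/min), five per dose. Vehicle was normal saline or saline with 0.2% (carboxymethyl)cellulose and 1.0% Tween 80. AP measured on the tail by mechanical transduction at set times; expressed as percentage fall from control.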

Rattus norvegicus [14] = test: Antihypertensive activity in spontaneously hypertensive rats (SHR) measured by percentage fall in arterial pressure (AP) at 1 mg/kg administered intraperitoneally at 1 h;No significance; assay type: functional, organism-based; parameters: dose 1 mg/kg; conditions: Artery; outline: as §3
Rattus norvegicus [15] = test: Percent fall in systolic blood pressure, directly measured on carotid (iv on the jugular vein) of spontaneously after 180 minutes; No significance; assay type: functional, organism-based; conditions: Artery
Outline: (§4)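 Anesthetized (sodium pentobarbital, 70 mg/kg) male and female Okamoto SHR, 8 weeks old, 300–350 g. Given iv into the jugular vein in normal saline. Arterial pressure and cardiac rhythm are recorded directly from the carotid by polygraph at set times after dosing. Each is expressed as percent change from the pre-dose control value.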

Rattus norvegicus [16] = test: Percent fall in systolic blood pressure, directly measured on carotid (iv on the jugular vein) of spontaneously hypertensive rats at 1 mg/kg after 240 minutes; No significance; assay type: functional, organism-based; parameters: dose 1 mg/kg; conditions: Artery; outline: as §4

NNc1[nH]ncc2c3cc(OCc4ccccc4)ccc3nc1-2
inactive: inhibition (Homo sapiens [1]) No significant values | inhibition (Homo sapiens [2]) No significant values | Decrease in CR (Rattus norvegicus [3]) No significant values | inhibition (Homo sapiens [4]) No significant values | inhibition (Homo sapiens [5]) No significant values | Decrease in CR (Rattus norvegicus [6]) No significant values | Decrease in CR (Rattus norvegicus [7]) No significant values | Decrease in CR (Rattus norvegicus [8]) No significant values | Decrease in AP (Rattus norvegicus [9]) No significant values | Decrease in AP (Rattus norvegicus [10]) No significant values | Decrease in AP (Rattus norvegicus [11]) No significant values | Decrease in AP (Rattus norvegicus [12]) No significant values

NNc1[nH]ncc2c3cc(O)ccc3nc1-2
inactive: Decrease in AP (Rattus norvegicus [13]) No significant values | Decrease in AP (Rattus norvegicus [14]) No significant values | Decrease in CR (Rattus norvegicus [6]) No significant values | Decrease in blood pressure (Rattus norvegicus [15]) No significant values | Decrease in blood pressure (Rattus norvegicus [16]) No significant values | Decrease in AP (Rattus norvegicus [10]) No significant values
